Lipid droplet = hepatic lipid droplet formation modulation | AML12 mouse hepatocytes, oleate lipid droplets, BODIPY imaging | inhibition, % at 6.5 µM | hit rate 0.4% among 240,000 | AID 1656;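 active = lipid droplet intensity inhibited by at least 50%, with more than 500 cells counted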
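Material: mouse AML12 hepatocyte cell line, fixed after treatment; Timing: compound with oleate, overnight; Technique: high-content imaging of BODIPY-stained droplets and DAPI nuclei; Probe or stimulus: oleate, 100 µM final; Dosing: compound at 6.5 µM only.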
FXIa inh 1536 = factor XIa (human) inhibition. inhibition, % at 5 µM. hit rate 0.14% among 220,000. P03951. purified FXIa, Boc-Glu-Ala-Arg-AMC fluorogenic substrate;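 active = inhibition of at least 40%; inactive = inhibition below 40%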;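 also: fluorescence of freed AMC excited at 355 nm; 0% = enzyme without compound and 100% = no enzyme blank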
Target sequence (P03951 19-387 limits assumed): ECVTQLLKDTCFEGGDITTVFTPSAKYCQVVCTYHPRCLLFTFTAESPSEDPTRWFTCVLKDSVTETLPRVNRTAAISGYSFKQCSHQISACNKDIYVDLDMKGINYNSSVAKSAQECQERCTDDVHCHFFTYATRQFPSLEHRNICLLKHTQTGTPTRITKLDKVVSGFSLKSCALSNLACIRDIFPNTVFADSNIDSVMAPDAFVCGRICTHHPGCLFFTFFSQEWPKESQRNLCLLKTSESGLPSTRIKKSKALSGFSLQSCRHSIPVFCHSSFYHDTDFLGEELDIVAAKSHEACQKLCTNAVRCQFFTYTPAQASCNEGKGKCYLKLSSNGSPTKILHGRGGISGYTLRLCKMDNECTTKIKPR
Target sequence (P03951 388-625 limits assumed): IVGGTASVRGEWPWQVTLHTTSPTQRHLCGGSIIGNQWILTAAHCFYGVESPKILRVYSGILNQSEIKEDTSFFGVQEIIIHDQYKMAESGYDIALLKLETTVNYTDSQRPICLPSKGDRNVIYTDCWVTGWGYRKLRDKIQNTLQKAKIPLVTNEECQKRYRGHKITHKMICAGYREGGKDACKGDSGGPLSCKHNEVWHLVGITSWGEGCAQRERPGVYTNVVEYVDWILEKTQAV
hK5 inh = kallikrein 5 (human) inhibition; Q9Y337; recombinant hK5, fluorogenic AMC substrate cleavage; hit rate 0.59% among 210,000; inhibition, % at 5 µM;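 active = inhibition of 40% or more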;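 also: 0% = enzyme controls without compound and 100% = no-enzyme blanks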
Thrombin inh = thrombin (human) inhibition | hit rate 0.26% among 220,000 | inhibition, % at 5 µM | alpha-thrombin, Boc-VPR-AMC fluorogenic substrate cleavage | P00734;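 active = inhibition at or above 40%; inactive = inhibition below 40%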;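 also: 0% = enzyme with no compound and 100% = wells without enzyme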
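System: Human alpha-thrombin protein | Medium: pH 7.5 Tris (50 mM) with NaCl 150 mM, Tween 20 0.05% | Times: Enzyme reaction carried out at room temperature | Detection: AMC fluorescence, 355/460 nm | Evaluation: Percent inhibition scaled between no-compound controls and no-enzyme blanks | Benchmarks: Enzyme without compound as high, wells lacking enzyme as low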
FXIIa inh = factor XIIa (human) inhibition; P00748; purified FXIIa, Boc-QGR-AMC fluorogenic substrate, 2 h; inhibition, % at 5 µM; hit rate 0.3% among 220,000; in the data active = inhibition above about 40%;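 also: 0% = enzyme with no compound and 100% = blank without enzyme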
Calb biofilm kill = mixture kills Candida albicans biofilm cells | inhibition, % at 7.6 µM | AID 1242 | C. albicans biofilm persisters + clotrimazole, fluorescence viability; primary screen in compound mixtures of four per well | hit rate 0.02% among 120,000;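 active = inhibition above 30.3% in the primary screen of four-compound pools, then above 30% when the compound was retested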;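 also: compounds exposed to preformed 24 h biofilms for 48 h; 0% = untreated biofilm control and 100% = clotrimazole plus chlorhexidine kill blank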
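Assay system: C. albicans biofilms / Medium: RPMI/MOPS medium, pH 7.0 / Schedule: biofilm formation 24 h, compound exposure 48 h, 37 °C / Measured by: Alamar Blue fluorescence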
Starred values were filed as active, the others as inactive; x = no result shown. Most compounds without a hit are left out; they make up all but 1.1% or so of the library.

SMILES	Lipid droplet	FXIa inh 1536	hK5 inh	Thrombin inh	FXIIa inh	Calb biofilm kill
O=C1CSC(c2ccccc2)N1Cc1ccccc1 (stereo not drawn)	-2	x	x	x	x	x
Cc1cc(C)n(CC2CC(=O)N(c3ccc(Cl)c(Cl)c3)C2=O)n1 (stereo not drawn)	-5	18	54*	21	16	x
CCOC(=O)COc1ccc2nsnc2c1Cl	x	-5	102*	4	-8	x
CCN(CC)CCN(C(=O)C1=COCCO1)c1nc2c(OC)ccc(OC)c2s1	-16	x	x	x	x	x
O=C(CN(Cc1ccc(F)cc1)C(=O)CCC(=O)Nc1nccs1)NCc1ccccc1	-6	x	x	x	x	x
CCn1nc(CC(=O)O)c2ccccc2c1=O	-3	66*	19	26	26	61
CC(C)c1cc(NCCOCCO)n2c(nc3ccccc32)c1C#N	-16	x	x	x	x	x
CC1=C(C(=O)OCCOc2ccccc2)C(c2ccc(C)o2)C2=C(CC(C)(C)CC2=O)N1 (stereo not drawn)	x	-2	-11	-4	10	x
COc1cccc(/C=N/N2CCN(C3c4ccccc4-c4ccccc43)CC2)c1O	57*	5	4	-1	14	16
COc1cc(S(=O)(=O)N2CCN(C(=O)c3ccccc3F)CC2)c(OC)cc1NC(C)=O	x	16	47*	10	16	x
CCCc1cc(N2CCN(c3ccccn3)CC2)n2nc(C)c(-c3ccccc3)c2n1	x	19	-25	0	36	x
O=C(NCc1ccco1)c1cc(-c2ccccn2)nc2ccccc12	x	-6	-14	-3	-8	x
COc1ccccc1-c1nnc(NC(=O)C(C)SC2=NCCS2)s1 (stereo not drawn)	x	4	53*	15	6	x
Cn1c(=O)c2cc(NC(=O)c3ccccc3Cl)c(=O)oc2n(C)c1=O	x	34	-8	80*	24	x
COc1ccc(-c2nnc(NC(=O)Cc3ccccc3)s2)c(OC)c1	1	-12	52*	0	6	18
O=C(CNCc1ccc(Cl)cc1)Nc1ccc2c(c1)OCCO2	4	0	1	-2	10	14
COc1cccc(-n2cc(CNC(=O)C3CCC(=O)N(C4CC4)C3)cn2)c1 (stereo not drawn)	-4	x	x	x	x	x
CCOC(=O)c1cccc(NC(=O)C2CCN(S(=O)(=O)c3cccs3)CC2)c1	3	5	-9	4	18	x
CN(C)CCNc1ncnc2c1sc1nc(-c3ccccc3)c3c(c12)CCCC3	10	25	18	17	42*	38
Cn1c(SCc2ccccn2)nc2c1c(=O)[nH]c(=O)n2C	1	-1	-3	-4	3	11
COC(=O)c1[nH]c2cccc(OC)c2c1NC(=O)CN1CCN(c2cccc(OC)c2)C(C)C1 (stereo not drawn)	0	-4	125*	3	-1	x
O=C(O)c1ccc(/C=C2\SC(=S)N(Nc3ccccc3)C2=O)cc1	10	49*	29	19	41*	17
Cc1ccc(S(=O)(=O)NNC(=O)c2ccc(O)cc2)cc1	0	3	53*	29	10	6
Nc1nc(CSC(=S)N2CCCCC2)nc(Nc2ccccc2)n1	3	-7	67*	-24	2	9
CS(=O)(=O)c1ccc(Oc2ccc(-c3nnco3)cc2)c([N+](=O)[O-])c1	-18	x	x	x	x	x
SMILES	Lipid droplet	FXIa inh 1536	hK5 inh	Thrombin inh	FXIIa inh	Calb biofilm kill
Cc1ccc(O)c(CO)n1	3	3	0	-3	9	13
O=[N+]([O-])c1cccc(-c2cc3cccc[n+]3cc2-c2cccc([N+](=O)[O-])c2)c1	2	9	46*	32	15	7
CN(C)S(=O)(=O)N1CCN(c2cccc(Cl)c2)CC1	-4	-8	83*	25	15	x
C=CCOC(=O)c1c(C)nc2cc3c(cc2c1C)OCO3	12	2	44*	16	8	10
O=C(C1=NN(c2ccccc2)C(=O)CC1)N1CCc2ccccc2C1	-8	x	x	x	x	x
COC(=O)c1cccc(NC(=O)Nc2ccc(Cl)cc2Cl)c1	10	21	42*	40	20	6
O=C(CSc1nnc(COc2ccccc2)n1Cc1ccco1)c1ccc(F)cc1	x	28	-3	-9	62*	x
CS(=O)(=O)Nc1cccc(C(=O)OCCCOc2ccc(F)cc2)c1	6	x	x	x	x	x

Screening data: PubChem, several laboratories
